Experimental data from BindingDB's records for doi:10.1021/acs.jmedchem.6b01066 (University of Copenhagen, 2016).

Molecular target: T1, Excitatory amino acid transporter 3 (Homo sapiens, UniProt P43005)
T1 sequence (P43005 whole entry): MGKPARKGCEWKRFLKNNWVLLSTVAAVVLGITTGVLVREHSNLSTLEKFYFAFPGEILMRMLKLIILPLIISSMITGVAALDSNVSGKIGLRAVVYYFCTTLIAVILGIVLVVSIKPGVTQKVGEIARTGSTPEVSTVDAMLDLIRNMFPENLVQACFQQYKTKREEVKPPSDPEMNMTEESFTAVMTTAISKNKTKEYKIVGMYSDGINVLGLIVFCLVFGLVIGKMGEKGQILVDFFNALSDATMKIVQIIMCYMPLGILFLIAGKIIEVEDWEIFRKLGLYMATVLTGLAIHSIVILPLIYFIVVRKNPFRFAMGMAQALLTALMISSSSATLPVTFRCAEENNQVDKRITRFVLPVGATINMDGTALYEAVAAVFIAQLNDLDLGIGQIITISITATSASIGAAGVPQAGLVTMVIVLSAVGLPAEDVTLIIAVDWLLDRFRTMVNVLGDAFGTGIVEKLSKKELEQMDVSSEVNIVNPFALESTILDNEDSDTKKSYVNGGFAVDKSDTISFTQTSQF
Experiment: Inhibition of [3H]-D-Asp uptake at human EAAT3 expressed in HEK293 cells measured after 3 mins by TopCount method
Method in brief: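 Stably transfected EAAT1-, EAAT2- or EAAT3-HEK293 lines grown in high-glucose GlutaMAX DMEM with 5% dialyzed FBS, penicillin/streptomycin and […]. Cells were seeded and reached confluence in 16−24 h, then washed in uptake buffer (HBSS, 20 mM HEPES, 1 mM CaCl₂, 1 mM MgCl₂, pH 7.4). Uptake ran 3 min at room temperature with 100 nM [³H]-D-aspartate plus test compound at varied concentrations. Two ice-cold washes, then scintillation counting. IC₅₀ from concentration−inhibition curves, n = 3−5.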

N[C@H](C(=O)O)C(NC(=O)Oc1ccccc1)C(=O)O (stereo partly specified)
IC50: 316 µM
